# Assay results gathered from unrelated publications.
# Compare with care: the assays were run in different laboratories.
# Observed: cell growth or viability
Compound,cell line,assay,setting,quantity,value
CC(C)(C)CC(C)(C)Nc1c(-c2ccccc2)nc2ncccn12,MDA-MB-231,MTT,"25 µM, 48 h",viability,58.2%
CCCCN1C[C@H]2CC[C@@H]3[C@]4(C)COC(C)(C)O[C@@H]4CC[C@@]3(C)[C@@H]2C[C@@H]1C1=CCOC1=O,MRC5,ATP luminescence,"25 µM, 72 h",cell death,33.7%
COc1cccc2c1C(=O)c1c(O)c3c(c(O)c1C2=O)C[C@@](O)(C(=O)CO)C[C@@H]3O[C@H]1C[C@H](N)[C@H](O)[C@H](C)O1,MDA-MB-231,MTT,"25 µM, 48 h",viability,33.8%
NCC(NC(=O)c1ccc(-c2ccc(C(F)(F)F)c(F)c2)[nH]1)c1nc(CO)cs1 (stereo not drawn),U87.CD4.CXCR4,XTT,72 h,CC50,35 µM
Cc1cn([C@@H]2C[C@H](O)[C@@H](CNC(=O)Nc3ccc(-c4ccccc4)cc3)O2)c(=O)[nH]c1=O,MRC5,,,CC50,> 50 µM
CC(=O)OC[C@@]1(C)[C@H]2CC[C@@H]3CN(C(C)C)[C@@H](C4=CCOC4=O)C[C@H]3[C@]2(C)CC[C@H]1OC(C)=O,MRC5,ATP luminescence,"25 µM, 72 h",cell death,-2.1%
COc1cc(OC)c2c(=O)cc(-c3ccc(N(C)C)cc3)oc2c1-c1c(OC)cc(OC)c2c(=O)cc(-c3ccc(N(C)C)cc3)oc12,HS27,MTT,24 h,CC50,> 200 µM
CC(C)(C)CC(C)(C)Nc1c(-c2cccnc2)nc2ncccn12,MDA-MB-231,MTT,"25 µM, 48 h",viability,85.2%
CC1(C)OC[C@@]2(C)[C@H]3CC[C@@H]4CN(Cc5cccs5)[C@@H](C5=CCOC5=O)C[C@H]4[C@]3(C)CC[C@H]2O1,MRC5,ATP luminescence,"25 µM, 72 h",cell death,-0.9%
COc1cc(OC)c2c(=O)cc(-c3ccc(Br)cc3)oc2c1,HS27,MTT,24 h,CC50,> 200 µM
CC1(C)OC[C@@]2(C)[C@H]3CC[C@@H]4CN(Cc5ccc(C(F)(F)F)cc5)[C@@H](C5=CCOC5=O)C[C@H]4[C@]3(C)CC[C@H]2O1,MRC5,ATP luminescence,"25 µM, 72 h",cell death,7.1%
COc1cc(OC)c2c(=O)cc(-c3ccccc3)oc2c1-c1c(OC)cc(OC)c2c(=O)cc(-c3ccccc3)oc12,HS27,MTT,24 h,CC50,> 200 µM
